pIC50: −log10 of the molar value. Active and inactive are the calls of the source. The rule behind the calls is not given here.
Assays:
PANC-1 [1] = experiment: Antiproliferative activity against human PANC1 cells after 48 hrs by MTT assay; assay type: functional, cell-based; details: PANC-1, 48 h
In short: (§1)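 Cells were seeded at 5×10^5 cells/mL overnight and exposed to graded compound concentrations for 48 h. MTT (5 mg/mL stock) was added for 4 h at 37 °C, and formazan was dissolved in DMSO. Absorbance was read at 570 nm. IC₅₀ was fitted from the curves; values are mean ± SD, n = 3.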

MCF7 = experiment: Antiproliferative activity against human MCF7 cells after 48 hrs by MTT assay; assay type: functional, cell-based; details: MCF7, 48 h; in short: as §1
[2] = Distribution co-efficient, log D of the compound at pH 7.4; assay type: physicochemical; details: buffer
In short: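 Intrinsic aqueous solubility and log D at pH 7.4 were measured on a pION Gemini Profiler.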

[3] = Effective permeability of the compound at pH 7.4 by PAMPA; assay type: ADME; details: read-out: Peff
In short: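 Effective permeability was measured by double-sink PAMPA on a pION PAMPA Explorer.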

[4] = Cmax in rat at 10 mg/kg, po after 0.083 to 24 hrs by LC-MS/MS method; assay type: ADME, organism-based; parameters: dose 10 mg/kg, route oral; details: in vivo
[5] = Half life in rat at 10 mg/kg, po after 0.083 to 24 hrs by LC-MS/MS method; assay type: ADME, organism-based; details: in vivo
[6] = AUC (0 to t) in rat at 10 mg/kg, po after 0.083 to 24 hrs by LC-MS/MS method; assay type: ADME, organism-based; parameters: dose 10 mg/kg, time upper 24 hr, time lower 0.083 hr, route oral; details: in vivo
[7] = Oral bioavailability in rat at 10 mg/kg after 0.083 to 24 hrs by LC-MS/MS method; assay type: ADME, organism-based; details: in vivo
[8] = Bioavailability in rat at 10 mg/kg, ip after 0.083 to 24 hrs by LC-MS/MS method; assay type: ADME, organism-based; details: in vivo
PANC-1 [9] = experiment: Induction of apoptosis in human PANC1 cells assessed as early apoptotic cells at 1 uM after 24 hrs by annexin V/propidium iodide staining-based flow cytometric method (reference value: 7.25%); assay type: functional
PANC-1 [10] = experiment: Induction of apoptosis in human PANC1 cells assessed as late apoptotic cells at 1 uM after 24 hrs by annexin V/propidium iodide staining-based flow cytometric method (reference value: 2.65%); assay type: functional
PANC-1 [11] = experiment: Induction of apoptosis in human PANC1 cells assessed as dead cells at 1 uM after 24 hrs by annexin V/propidium iodide staining-based flow cytometric method (reference value: 0.60%); assay type: functional
PANC-1 [12] = experiment: Induction of apoptosis in human PANC1 cells assessed as viable cells at 1 uM after 24 hrs by annexin V/propidium iodide staining-based flow cytometric method (reference value: 89.5%); assay type: functional; details: PANC-1, 24 h, read-out: Activity
PANC-1 [13] = experiment: Induction of apoptosis in human PANC1 cells assessed as late apoptotic cells at 2 uM after 24 hrs by annexin V/propidium iodide staining-based flow cytometric method (reference value: 2.65%); assay type: functional
PANC-1 [14] = experiment: Induction of apoptosis in human PANC1 cells assessed as dead cells at 2 uM after 24 hrs by annexin V/propidium iodide staining-based flow cytometric method (reference value: 0.60%); assay type: functional
PANC-1 [15] = experiment: Anticlonogenic activity against human PANC1 cells after 2 weeks by crystal violet staining-based assay; assay type: functional, cell-based
In short: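 PANC-1 cells were seeded at 100 cells/well overnight, then exposed to graded compound concentrations for 14 days with medium changed every three days. Colonies were fixed in 10% ethanol for 10 min and stained with 0.5% crystal violet in 25% ethanol for 10 min. Plates were dried and scanned.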

PANC-1 [16] = experiment: Induction of apoptosis in human PANC1 assessed as increase in cleaved caspase-3 levels at 0.1 to 1 uM after 24 hrs by Western blot method; assay type: functional, cell-based
In short: (§2)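 PANC-1 cells were treated with graded compound concentrations for 24 h, then lysed. Proteins were separated by SDS-PAGE and blotted to PVDF. Blots were probed for PARP, cleaved PARP, caspase-3, cleaved caspase-3, caspase-9 and cleaved caspase-9, with GAPDH as loading control, and read by infrared imaging. Bands were quantified by densitometry as ratios normalized to GAPDH.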

PANC-1 [17] = experiment: Induction of apoptosis in human PANC1 assessed as increase in cleaved caspase-9 levels at 0.1 to 1 uM after 24 hrs by Western blot method; assay type: functional, cell-based; in short: as §2
PANC-1 [18] = experiment: Induction of apoptosis in human PANC1 assessed as decrease in PARP levels at 0.1 to 1 uM after 24 hrs by Western blot method; assay type: functional, cell-based; in short: as §2
PANC-1 [19] = experiment: Antitumor activity against human PANC1 cells xenografted in nude mouse assessed as inhibition of tumor weight at 60 mg/kg, ip administered every 2 days for 21 days relative to vehicle-treated control; assay type: functional; details: PANC-1, ip
In short: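 Female nude mice received 1×10^7 PANC-1 cells subcutaneously in the right flank. After 4 weeks, mice bearing tumors averaging 100 mm³ were randomized into five groups. Dosing was 15, 30 or 60 mg/kg i.p. every two days for 21 days. Tumor volume = width² × length/2; tumors were weighed at sacrifice, and body weight was monitored.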

Mus musculus [20] = experiment: Toxicity in nude mouse xenografted with human PANC1 cells assessed as effect on body weight at 15 to 60 mg/kg, ip administered every 2 days for 21 days measured during compound dosing; assay type: organism-based; details: in vivo
In short: (§3)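 Female nude mice were implanted s.c. in the right flank with 1×10^7 PANC-1 cells. After 4 weeks, mice with tumours averaging 100 mm³ were randomized into five groups. They were dosed i.p. at 15, 30 or 60 mg/kg every two days for 21 days and monitored for toxicity, tumour growth and body weight.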

Mus musculus [21] = experiment: Toxicity in nude mouse xenografted with human PANC1 cells assessed as effect on quality of life at 15 to 60 mg/kg, ip administered every 2 days for 21 days measured during compound dosing; assay type: organism-based; details: in vivo; in short: as §3
[22] = biological target: Hypoxia-inducible factor 1-alpha (Homo sapiens) (UniProt Q16665); experiment: Inhibition of HIF-1alpha in human PANC1 cells assessed as downregulation of VEGF mRNA levels under hypoxia condition after 24 hrs by qRT-PCR method; assay type: cell-based
Hypoxia-inducible factor 1-alpha (Homo sapiens), sequence (Q16665 whole entry, looked up): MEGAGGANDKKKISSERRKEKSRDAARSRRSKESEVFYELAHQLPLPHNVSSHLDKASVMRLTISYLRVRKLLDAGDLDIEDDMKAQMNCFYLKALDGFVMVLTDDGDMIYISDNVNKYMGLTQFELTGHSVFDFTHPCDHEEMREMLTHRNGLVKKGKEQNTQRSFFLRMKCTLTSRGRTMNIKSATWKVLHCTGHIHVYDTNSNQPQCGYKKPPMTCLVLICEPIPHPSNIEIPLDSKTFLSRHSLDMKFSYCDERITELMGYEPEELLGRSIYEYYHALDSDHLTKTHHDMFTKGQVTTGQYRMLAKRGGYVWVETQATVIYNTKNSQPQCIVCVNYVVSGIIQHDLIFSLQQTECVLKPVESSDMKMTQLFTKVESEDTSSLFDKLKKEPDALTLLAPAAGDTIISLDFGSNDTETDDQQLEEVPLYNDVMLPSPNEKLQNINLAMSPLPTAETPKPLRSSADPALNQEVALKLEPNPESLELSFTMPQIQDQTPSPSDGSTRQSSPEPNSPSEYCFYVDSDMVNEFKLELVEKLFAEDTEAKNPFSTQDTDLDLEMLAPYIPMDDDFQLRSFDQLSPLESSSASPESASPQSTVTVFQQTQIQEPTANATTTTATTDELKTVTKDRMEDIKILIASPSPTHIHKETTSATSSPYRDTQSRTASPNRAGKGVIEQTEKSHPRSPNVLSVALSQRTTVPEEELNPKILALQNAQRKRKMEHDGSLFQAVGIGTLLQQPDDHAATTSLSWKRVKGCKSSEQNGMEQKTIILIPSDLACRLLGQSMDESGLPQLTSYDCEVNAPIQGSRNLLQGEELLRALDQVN
In short: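 PANC-1 cells were exposed to hypoxia (1% O₂, 94% N₂, 5% CO₂, 37 °C) for 24 h with compound treatment. VEGF mRNA was measured by real-time qRT-PCR.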

HUVEC [23] = experiment: Antimigratory activity against HUVEC at 1 uM by wound-healing assay; assay type: functional, cell-based; details: Homo sapiens, TDE = time-dependent effect
In short: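 HUVEC monolayers at 90% confluence were switched to serum-free medium and scratched with a pipette tip. Compound was added under hypoxia (1% O₂, 94% N₂, 5% CO₂, 37 °C) in the presence of PANC-1 conditioned medium. Wound closure was imaged by inverted-phase microscope at 12 h and 24 h.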

Mus musculus [24] = experiment: Downregulation of CD31 expression in human PANC1 cells xenografted in nude mouse at 15 to 60 mg/kg, ip administered every 2 days for 21 days by immunohistochemical method; assay type: functional, organism-based
In short: (§4)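 Tumors came from the PANC-1 nude-mouse xenografts dosed at 15, 30 or 60 mg/kg i.p. every two days for 21 days. Tumor sections were stained immunohistochemically with antibodies against CD31, HIF-1α and VEGF.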

Mus musculus [25] = experiment: Effect on HIF-1alpha expression in human PANC1 cells xenografted in nude mouse at 15 to 60 mg/kg, ip administered every 2 days for 21 days by immunohistochemical method; assay type: functional, organism-based; in short: as §4
HUVEC [26] = experiment: Antiangiogenic activity in HUVEC assessed as inhibition of tube formation under hypoxia condition at 0.625 to 2.5 uM after 6 hrs by inverted microscopic method; details: Homo sapiens

In the case of Cc1c(C(=O)NC2CCN(C)CC2)oc2ccc(N(Cc3ccc(Br)cc3)S(=O)(=O)c3ccc(Br)cc3)cc12, the pIC50 (PANC-1 [1]) was 5.97, the pIC50 (MCF7) was 5.62 and the logD [2] was 3.15. For the same molecule, the Papp [3] was 6.54 ×10⁻⁶ cm/s, the Cmax [4] was 80.6 ng/mL and the half-life [5] was 398 min. The AUC(0-t) [6] was 1080 ng·h/mL, the bioavailability [7] was 15% and the bioavailability [8] was 86.1%. For the same molecule, the Activity (PANC-1 [9]) was 3.55%, the Activity (PANC-1 [10]) was 45.6% and the Activity (PANC-1 [11]) was 0.2%. For the same molecule, the viability at 1 µM (PANC-1 [12]) was 50.6%, the Activity (PANC-1 [13]) was 51.15% and the Activity (PANC-1 [14]) was 0.45%. For the same molecule, the Activity (PANC-1 [15]) was “Dose-dependent effect”, the Activity (PANC-1 [16]) was “Active” and the Activity (PANC-1 [17]) was “Active”. For the same molecule, the Activity (PANC-1 [18]) was “Active”, the inhibition in vivo at 60 mg/kg (PANC-1 [19]) was 75.8% and the Activity (Mus musculus [20]) was “Non-Toxic”. For the same molecule, the Activity (Mus musculus [21]) was “Non-Toxic”, the inhibition [22] was “Dose-dependent effect” and the inhibition (HUVEC [23]) was “Tde”. For the same molecule, the Activity (Mus musculus [24]) was “Active”, the Activity (Mus musculus [25]) was “inactive” and the inhibition (HUVEC [26]) was “Active”.
